Source: PubChem (several laboratories)
Only some compounds are listed: those with a hit (about 9.2% of all), similar ones and a draw of the others.
ERb coact inh – inhibitors of ERβ-SRC1 coactivator interaction, primary screen, biochemical, TR-FRET, ERβ LBD, SRC-1 peptide; inhibition, % at 25.6 µM; TR-FRET ER-beta LBD / SRC1-Cy5 peptide binding; receptor agonist-loaded with 1 µM estradiol; 86,000 compounds, 1.3% hits; Estrogen receptor beta (Homo sapiens), Q92731;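 active = compounds whose percent inhibition of the receptor-coactivator binding signal exceeds about 50% in the single-dose screen, limit read from the data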
Target sequence (Q92731 whole entry, looked up, the tested form may be a part): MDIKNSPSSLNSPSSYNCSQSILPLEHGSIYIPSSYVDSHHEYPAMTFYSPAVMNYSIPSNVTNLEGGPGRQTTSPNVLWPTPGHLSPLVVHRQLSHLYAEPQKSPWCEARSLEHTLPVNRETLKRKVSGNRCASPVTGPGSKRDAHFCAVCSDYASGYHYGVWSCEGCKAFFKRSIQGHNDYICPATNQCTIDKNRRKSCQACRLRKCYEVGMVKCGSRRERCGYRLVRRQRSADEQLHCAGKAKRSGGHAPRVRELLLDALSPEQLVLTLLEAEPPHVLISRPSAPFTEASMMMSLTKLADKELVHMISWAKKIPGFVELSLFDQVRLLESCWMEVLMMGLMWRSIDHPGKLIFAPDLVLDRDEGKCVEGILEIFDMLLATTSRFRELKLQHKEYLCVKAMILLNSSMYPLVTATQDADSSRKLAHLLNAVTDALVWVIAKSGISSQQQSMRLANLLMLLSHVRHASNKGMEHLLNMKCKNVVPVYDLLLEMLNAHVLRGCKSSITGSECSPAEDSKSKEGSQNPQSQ
ERa SRC1 inh – ERα–SRC-1 coactivator interaction inhibitors, primary screen, biochemical, TR-FRET, ERα LBD, estradiol-bound | TR-FRET ER-alpha LBD / SRC-1 peptide | inhibition, % at 25.6 µM | 86,000 compounds, 1.7% hits | Estrogen receptor (Homo sapiens), P03372 | AID 629, 2007; in the data active = inhibition above about 50%
ERa SRC1 pot – enhancers of ERα–SRC-1 coactivator binding, primary screen, biochemical, TR-FRET, ERα LBD, low estradiol; Estrogen receptor (Homo sapiens), P03372; TR-FRET ERalpha-LBD/SRC-Cy5 coactivator binding, 2 h; 100 = basal binding, no effect; coactivator binding (% of control), % at 25.6 µM; 86,000 compounds, 1.3% hits; AID 639, 2007; in the data active = activity above about 200%;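 note: binding measured in presence of low estradiol as agonist stimulus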
HUVEC prolif 384 – inhibitors of HUVEC proliferation, primary screen, cell-based, 384-well | CellTiter-Glo luminescence, 72 h; stronger effect = lower value | viability, % at 10 µM (by protocol) | 86,000 compounds, 1.1% hits | AID 648, 2007;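 active = viability at or below 30%; inactive = viability above 30%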
H69AR inhibit – proliferation blockers of H69AR lung cancer cells, primary screen, cell-based, human, 86K library. H69AR lung tumor viability, ATP luminescence, 72 h; stronger effect = lower value. viability, % at 10 µM. 85,000 compounds, 6% hits;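 active = viability at or below 40%; inactive = viability above 40%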;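 note: multidrug resistant small cell line overexpressing MRP-1 efflux transporter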
Fibroblast inh – antiproliferative effect on LL 47 fibroblasts – human, LL 47 cells, CellTiter-Glo luminescence, primary screen; LL 47 human lung fibroblast viability, ATP luminescence; stronger effect = lower value; viability, % at 10 µM; 85,000 compounds, 1.1% hits; AID 719, 2007;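 active = viability at or below 50% in the single dose screen; inactive = viability above 50%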;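 note: compound exposure lasted 72 h before the ATP readout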
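material = human LL 47 lung fibroblast cells | dosing = compounds added from tenfold dosing solution, 0.1% DMSO final | timing = overnight cell rest, 72 h compound treatment at 37 °C | measured by = CellTiter-Glo luminescence measuring cellular ATP | evaluation = % viability versus median cells-only luminescence | control set = cell-only wells, no compound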
Each line names hits and unclear results; the compound was inactive in the other large screens; [ ] = remark or other dose.

O=C(C1CC1)N1CCc2cc(Br)cc(S(=O)(=O)NCc3ccc4c(c3)OCO4)c21	none
CCCn1nnnc1NC(=O)CSc1ccc(Cl)cc1	none
CCOC(=O)C(NCc1ccccc1OC)(NC(C)=O)C(F)(F)F (configuration not stated)	none
CS(=O)(=O)N(Cc1ccccc1)c1ccc(C(=O)NCc2cccnc2)cc1	none
CC1CN(c2nnnn2-c2ccccc2)CC(C)O1 (configuration not stated)	none (no result: Fibroblast inh)
COc1ccc(-c2cc(C(=O)Nc3c(C)nn(Cc4ccc(Cl)cc4)c3C)no2)cc1	H69AR inhibit 16
C=CCN1C(=O)C(O)(CC(=O)c2ccc(-n3cccc3)cc2)c2ccccc21 (configuration not stated)	none
CCOc1ccc2[nH]c(=O)c(CN(CCO)C(=O)CC)cc2c1	none
Cc1cc(C)c2c(N)c(C(=O)c3ccccc3)oc2n1	none
COc1cc(/C=C/C(=O)c2c(O)cc(C)oc2=O)cc(OC)c1O	H69AR inhibit 25
CC(NC(=O)Cc1ccc(F)cc1)C(c1cccs1)N1CCN(C)CC1 (configuration not stated)	none
CCc1nc(SCC(=O)Nc2cc(C)on2)n[nH]1	none
Cc1cc(C)cc(C(=O)N2CC(=O)Nc3ccccc32)c1	H69AR inhibit 35, Fibroblast inh 50
CN1C(=O)C(O)(CC(=O)c2ccc(F)cc2)c2cc(Br)ccc21 (configuration not stated)	H69AR inhibit 25
Cc1ccc2[nH]c3c(N4CCN(Cc5ccccc5)CC4)ncnc3c2c1	HUVEC prolif 384 13.6
COC(=O)c1ccccc1OC(=O)c1ccc(Br)o1	none
CC1=C(C(=O)Nc2ccccc2)C(c2ccc(C)o2)n2c(s/c(=C/c3ccccc3)c2=O)=N1 (configuration not stated)	H69AR inhibit 23
COc1c(Br)cc(Br)cc1/C=N/n1c(C)nnc1C	H69AR inhibit 25
COCCN(CCOC)C(=O)c1c[nH]c2ccc(S(=O)(=O)N(C)c3ccc(F)cc3)cc2c1=O	ERa SRC1 inh 53[fluorescence artefact?]
COC(=O)c1ccccc1NC(=O)c1ccc2c(c1)C(=O)N(Cc1ccco1)C2=O	H69AR inhibit 11
Oc1ccc(-c2nnc(SCC3CCCCC3)o2)cc1	H69AR inhibit 34.6
COc1cc(C(=O)NCCC(=O)NCCN2CCOCC2)cc(OC)c1OC	none
O=C(NCCc1ccccc1)c1c(O)c2cccc3c2n(c1=O)CC3	none
Cc1nc2c3c(-c4ccccc4)c(-c4ccccc4)oc3ncn2n1	none
CCN(CC(=O)N1CCc2ccccc2C1)S(=O)(=O)c1ccc2ccccc2c1	none
CC(=O)Nc1ccc(OC(=O)CC2SC(=O)NC2=O)cc1 (configuration not stated)	ERb coact inh 56.3
COc1ccc(N=C2C(=O)Nc3c(C)cccc32)cc1	none
COc1ccc(OC)c(CCNC(=O)Cn2sc3nc(C)cc(C)c3c2=O)c1	H69AR inhibit 0.0, Fibroblast inh 31.4
CS(=O)(=O)Nc1ccccc1C(=O)N1CCN(c2ccccc2)CC1	none
O=C1C2C(C(=O)N1Cc1cccnc1)C1C=CC2C12CC2 (configuration not stated)	none
Cc1ccc(-n2c(N)c(C(=O)NCc3cccnc3)sc2=S)cc1	none
CCC(=O)N1c2ccccc2NC2=C(C(=O)CCC2)C1c1ccccc1 (configuration not stated)	none
O=C(O)C1CCCCC1C(=O)Nc1ccc(F)cc1F (configuration not stated)	none
CCOC(=O)c1[nH]c(C)c(C(=O)N2CCOCC2)c1C	none
CCN(CC(O)Cn1c2ccccc2c2ccccc21)S(=O)(=O)c1ccc(C)cc1 (configuration not stated)	HUVEC prolif 384 27, H69AR inhibit 27
CC1CN(S(=O)(=O)c2ccc(C(=O)Nc3nnc(-c4ccc5c(c4)CCCC5)o3)cc2)CC(C)O1 (configuration not stated)	HUVEC prolif 384 7.0, H69AR inhibit 17, Fibroblast inh 39
Cc1cc2c(cc(C(=O)OCC(=O)NCc3cccs3)n2C(C)C)o1	H69AR inhibit 27
CN(C)c1ccc(C(=O)Nc2nnc(-c3ccc(Cl)cc3)o2)cc1	ERb coact inh 56[fluorescence artefact?], ERa SRC1 inh 64[fluorescence artefact?]
O=c1[nH]c(NCc2ccccc2)nc2c1CCCC2	none
CCOc1ccc(N(CC(=O)Nc2nccs2)S(=O)(=O)c2c(C)noc2C)cc1	none
COc1cc(-c2nc3cnccn3c2Nc2ccc(C)cc2)ccc1O	none
Cc1cc(C)c2nc(SCC(=O)N3CC(=O)Nc4ccccc43)c(C#N)cc2c1	ERa SRC1 pot 461[fluorescence artefact?], H69AR inhibit 24
Cc1ccc(Cl)cc1N1CCN(Cc2nc3c(c(=O)[nH]c(=O)n3C)n2CCc2ccccc2)CC1	H69AR inhibit 4.3, Fibroblast inh 17.7
O=C(COC(=O)CCCNC(=O)c1ccc(Cl)cc1)NC1CC1	none
Cc1noc(/C=C/c2ccco2)c1S(=O)(=O)N1CCC(C(=O)N2CCc3ccccc3C2)CC1	none
CN(CCNC(=O)c1cc2c(=O)n(C)c3ccccc3c2n1C)Cc1ccccc1	H69AR inhibit 37.4
Cc1ccc(N2C(=O)c3ccc(C(=O)O)cc3C2=O)cc1C	none
Cc1nc(N2CCC3(CC2)OCCO3)c2nnn(Cc3ccccc3F)c2n1	H69AR inhibit 35.1
Cc1c(N2C(=O)c3ccc4c5c(ccc(c35)C2=O)CC4)c(=O)n(-c2ccccc2)n1C	ERb coact inh 92[fluorescence artefact?], ERa SRC1 inh 95[fluorescence artefact?]
O=C(CSc1nc2ccccc2c(=O)[nH]1)c1cccs1	none
O=C(C1CCC(CNS(=O)(=O)c2cccc3nsnc23)CC1)N1CC=C(c2ccccc2)CC1 (configuration not stated)	H69AR inhibit 39
CCc1nnc(NC(=O)c2ccc(S(=O)(=O)N(CC)CC)cc2)s1	none
Cc1ccn2cc(CNS(=O)(=O)c3ccc(Cl)s3)nc2c1	none
COc1ccc(C2CC(c3c(-c4ccccc4)c4cc(Cl)ccc4[nH]c3=O)=NN2S(C)(=O)=O)cc1 (configuration not stated)	H69AR inhibit 14
c1ccc(Cn2nnnc2CN2CCN(Cc3ccc4c(c3)OCO4)CC2)cc1	ERa SRC1 pot 209
CCCCCn1c(N(C)Cc2ccccc2)nc2c1c(=O)[nH]c(=O)n2C	none
Cc1ccnc2ccc(-c3nc4ccccc4o3)cc12	HUVEC prolif 384 29.7
